Assay results reported in ChEMBL document CHEMBL4257447, “Discovery of human lactate dehydrogenase A (LDHA) inhibitors as anticancer agents to inhibit the proliferation of MG-63 osteosarcoma cells” (Medchemcomm, 2017).
Activity calls are given as the source filed them. The calls are words filed in the database; no cut-off is given here.

Tests used:
MG-63 [1] = assay: Growth inhibition of human MG63 cells at 10 uM after 72 hrs by MTT assay relative to control; assay type: functional; conditions: for inhibition of growth at 10 µM: MG-63, 72 h, read-out: GI
How it was run: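 MG-63 cells (2500/well) were plated overnight. 10 μL of 100 μM working solution in PBS, diluted from 40 mM stock, was added for 72 h. MTT was added for 4 h, the solvent replaced with DMSO, and OD570 read as percent growth inhibition.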

[2] = target: L-lactate dehydrogenase A chain (Bos taurus, UniProt P19858); assay: Inhibition of bovine heart LDHA
MG-63 [3] = assay: Induction of apoptosis in human MG63 cells assessed as necrotic cells at 10 uM after 24 hrs by annexin V-FITC/propidium iodide staining-based flow cytometric analysis (reference value: 0.8%); assay type: functional
MG-63 [4] = assay: Induction of apoptosis in human MG63 cells after 24 hrs by annexin V-FITC/propidium iodide staining-based flow cytometric analysis; assay type: functional, cell-based
MG-63 [5] = assay: Induction of apoptosis in human MG63 cells assessed as viable cells at 10 uM after 24 hrs by annexin V-FITC/propidium iodide staining-based flow cytometric analysis (reference value: 95.2%); assay type: functional; conditions: MG-63, 24 h, read-out: Activity
MG-63 [6] = assay: Induction of apoptosis in human MG63 cells assessed as late apoptotic cells at 5 uM after 24 hrs by annexin V-FITC/propidium iodide staining-based flow cytometric analysis (reference value: 3.2%); assay type: functional
MG-63 [7] = assay: Induction of apoptosis in human MG63 cells assessed as early apoptotic cells at 5 uM after 24 hrs by annexin V-FITC/propidium iodide staining-based flow cytometric analysis (reference value: 0.8%); assay type: functional
[8] = target: T1, L-lactate dehydrogenase A chain (Homo sapiens, UniProt P00338); assay: Inhibition of LDHA in human MG63 cells assessed as increase in oxygen consumption rate at 2 to 10 uM after 6 hrs by XF24 extracellular flux analyzer based assay; assay type: cell-based
How it was run: (§1)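 MG-63 cells (30 000/well) were pretreated for 6 h with a range of concentrations. OCR and ECAR were then measured on the XF24 extracellular flux analyzer.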

MG-63 [9] = assay: Induction of apoptosis in human MG63 cells assessed as early apoptotic cells at 10 uM after 24 hrs by annexin V-FITC/propidium iodide staining-based flow cytometric analysis (reference value: 0.8%); assay type: functional
MG-63 [10] = assay: Induction of apoptosis in human MG63 cells assessed as late apoptotic cells at 2 uM after 24 hrs by annexin V-FITC/propidium iodide staining-based flow cytometric analysis (reference value: 3.2%); assay type: functional
MG-63 [11] = assay: Induction of apoptosis in human MG63 cells assessed as late apoptotic cells at 10 uM after 24 hrs by annexin V-FITC/propidium iodide staining-based flow cytometric analysis (reference value: 3.2%); assay type: functional
MG-63 [12] = assay: Induction of apoptosis in human MG63 cells assessed as necrotic cells at 5 uM after 24 hrs by annexin V-FITC/propidium iodide staining-based flow cytometric analysis (reference value: 0.8%); assay type: functional
MG-63 [13] = assay: Induction of apoptosis in human MG63 cells assessed as necrotic cells at 2 uM after 24 hrs by annexin V-FITC/propidium iodide staining-based flow cytometric analysis (reference value: 0.8%); assay type: functional
MG-63 [14] = assay: Growth inhibition of human MG63 cells after 72 hrs by MTT assay; assay type: functional, cell-based; conditions: MG-63, 72 h
How it was run: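 MG-63 cells (2500/well), grown in DMEM with 10% FBS at 37 °C and 5% CO2, plated overnight. They were then exposed for 72 h to eight concentrations (400 to 3.1 μM as listed), diluted in PBS from 40 mM stocks. MTT was added for 4 h and the formazan dissolved in DMSO, with OD read at 570 nm. EC50 is the mean of three independent experiments; cisplatin was the positive control.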

[15] = target: T1, L-lactate dehydrogenase A chain; assay: Inhibition of human LDHA using pyruvate as substrate by monitoring the disappearance of NADH relative to control
[16] = target: T1, L-lactate dehydrogenase A chain; assay: Inhibition of LDHA in human MG63 cells assessed as decrease in lactate levels after 4 hrs; assay type: cell-based
How it was run: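 MG-63 cells (3×10^5/well, 6-well) were plated overnight and treated for 4 h at 2, 5, 8, 10 and 12 μM, with 10 μM for the reference. Medium was centrifuged for 5 min and 1 mL assayed for lactate on a Nova Bioprofile Flex analyzer. IC50 was derived from the dose-response.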

MG-63 [17] = assay: Induction of apoptosis in human MG63 cells assessed as early apoptotic cells at 2 uM after 24 hrs by annexin V-FITC/propidium iodide staining-based flow cytometric analysis (reference value: 0.8%); assay type: functional
MG-63 [18] = assay: Induction of apoptosis in human MG63 cells assessed as viable cells at 2 uM after 24 hrs by annexin V-FITC/propidium iodide staining-based flow cytometric analysis (reference value: 95.2%); assay type: functional; conditions: MG-63, 24 h, read-out: Activity
[19] = target: T1, L-lactate dehydrogenase A chain; assay: Inhibition of human LDHA at 2 uM using pyruvate as substrate by monitoring the disappearance of NADH relative to control
MG-63 [20] = assay: Induction of apoptosis in human MG63 cells assessed as viable cells at 5 uM after 24 hrs by annexin V-FITC/propidium iodide staining-based flow cytometric analysis (reference value: 95.2%); assay type: functional; conditions: MG-63, 24 h, read-out: Activity
[21] = target: T1, L-lactate dehydrogenase A chain; assay: Inhibition of LDHA in human MG63 cells assessed as decrease in extracellular acidification rate at 2 to 10 uM after 6 hrs by XF24 extracellular flux analyzer based assay; assay type: cell-based; how it was run: as §1
[22] = target: T1, L-lactate dehydrogenase A chain; assay: Binding affinity to LDHA (unknown origin) by ITC analysis
How it was run: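 LDHA diluted to 10 μM in 50 mM Hepes pH 7.2, 100 mM NaCl, 2 mM DTT, 1% DMSO (250 μL in cell); ligand at 100 μM in the same buffer titrated in 2.5 μL injections at 25 °C. One-site model fit gives the binding parameters.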

SMILES: COc1c(C)c2c(c(O)c1C/C=C(\C)CCC(=O)NCc1ccc(Cl)cc1)C(=O)OC2
- growth inhibition (GI) (MG-63 [1]): inactive

SMILES: NC(=O)C(=O)O [OXAMATE]
- Ki [2]: 136 µM

SMILES: COCc1cc(=O)c(O)c([C@@H](CC(N)=O)c2cc3ccccc3n(CC(C)C)c2=O)o1
- Activity (MG-63 [3]): 1.2%
- Activity (MG-63 [4]): Dose-dependent effect
- viability at 10 µM (MG-63 [5]): 82.9%
- Activity (MG-63 [6]): 5.8%
- Activity (MG-63 [7]): 4.2%
- inhibition [8]: Dose-dependent effect
- Activity (MG-63 [9]): 3%
- Activity (MG-63 [10]): 4.4%
- Activity (MG-63 [11]): 12.9%
- Activity (MG-63 [12]): 0.7%
- Activity (MG-63 [13]): 0.6%
- EC50 (MG-63 [14]): 3.35 µM
- IC50 [15]: 0.33 µM
- IC50 [16]: 7.19 µM
- inhibition [16]: Dose-dependent effect
- Activity (MG-63 [17]): 1%
- viability at 2 µM (MG-63 [18]): 94%
- inhibition [19]: 94%
- viability at 5 µM (MG-63 [20]): 89.3%
- inhibition of growth at 10 µM (MG-63 [1]): 88.7%
- inhibition [21]: Active
- Kd [22]: 0.95 µM

SMILES: COC(=O)C[C@H](c1cccc(O)c1)c1oc(CSc2ccccc2OC)cc(=O)c1O
- inhibition of growth at 10 µM (MG-63 [1]): 68.9%

SMILES: Cc1cc(=O)c(O)c([C@H](CC(=O)N2CCc3c([nH]c4ccccc34)C2)c2ccnc3ccccc23)o1
- inhibition of growth at 10 µM (MG-63 [1]): 48.7%

SMILES: O=C1CC(c2c(Cl)cccc2Cl)CC(O)=C1Sc1ccccc1Cl (stereo not given)
- IC50 [15]: 2.37 µM
- growth inhibition (GI) (MG-63 [1]): inactive

SMILES: CCOC(=O)C[C@H](c1cc(OC)c2c(c1)OCCO2)c1oc(CO)cc(=O)c1O
- inhibition [19]: 71%
- inhibition of growth at 10 µM (MG-63 [1]): 67.8%
